Source: PubChem
TRPC4 PAM – allosteric potentiators of mouse TRPC4 channel; actives 0.42% (n = 310,000); B-score at 10 µM; HEK293 TRPC4beta/mu-opioid, DAMGO EC20, Fluo-4 Ca2+ flux; hits give high values;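 active = B-score of calcium response area above 5 SD of library B-scores, with initial fluorescence ratio within 5 SD of library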
TRPC6 inhibitor – inhibitors of mouse TRPC6 channel | B-score at 10 µM | HEK293-TRPC6, membrane potential dye, ACh-evoked depolarization; hits give low values | actives 1.1% (n = 310,000);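 active = B-score under library mean minus 3 SD, initial fluorescence not abnormally high, positive integrated signal ratio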;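 note: B-score derived from integrated fluorescence ratio over the kinetic read; more negative B-score means stronger inhibition of depolarization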
Target sequence (Q61143 whole entry, looked up): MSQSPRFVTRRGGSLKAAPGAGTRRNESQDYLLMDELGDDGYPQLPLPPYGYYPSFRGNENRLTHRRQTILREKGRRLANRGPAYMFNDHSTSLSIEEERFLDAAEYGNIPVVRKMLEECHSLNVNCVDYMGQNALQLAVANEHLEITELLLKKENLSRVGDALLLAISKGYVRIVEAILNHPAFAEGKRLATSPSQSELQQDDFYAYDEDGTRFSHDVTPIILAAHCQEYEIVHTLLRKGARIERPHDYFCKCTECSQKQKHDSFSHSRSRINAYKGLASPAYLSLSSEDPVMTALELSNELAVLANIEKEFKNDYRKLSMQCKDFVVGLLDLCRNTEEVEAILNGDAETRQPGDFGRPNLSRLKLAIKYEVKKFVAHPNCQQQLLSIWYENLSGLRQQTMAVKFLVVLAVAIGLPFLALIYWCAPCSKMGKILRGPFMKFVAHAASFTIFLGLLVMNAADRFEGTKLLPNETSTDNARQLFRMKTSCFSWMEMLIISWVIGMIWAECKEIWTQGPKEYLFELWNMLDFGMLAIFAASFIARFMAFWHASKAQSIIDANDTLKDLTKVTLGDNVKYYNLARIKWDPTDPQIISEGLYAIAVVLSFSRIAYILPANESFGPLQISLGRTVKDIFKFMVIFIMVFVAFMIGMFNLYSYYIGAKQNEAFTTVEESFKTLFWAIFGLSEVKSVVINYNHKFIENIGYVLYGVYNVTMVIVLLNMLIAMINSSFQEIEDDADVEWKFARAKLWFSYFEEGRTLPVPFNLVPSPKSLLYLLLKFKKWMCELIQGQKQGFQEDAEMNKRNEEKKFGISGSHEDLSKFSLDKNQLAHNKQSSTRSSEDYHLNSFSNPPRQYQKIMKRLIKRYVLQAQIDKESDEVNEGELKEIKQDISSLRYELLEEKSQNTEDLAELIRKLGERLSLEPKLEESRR
TRPC4 block – blocks the mouse TRPC4 cation channel. Q9QUQ5. HEK293 TRPC4beta/mu-opioid, DAMGO-evoked Fluo4 calcium flux; hits give low values. B-score at 10 µM. actives 0.39% (n = 300,000);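 active = B-score over 3 SD under the library average, no early fluorescence shift, positive overall ratio signal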
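Test system – stable TRPC4beta/mu-opioid receptor HEK293 cells · Probe or stimulus – DAMGO, a submaximal dose followed by a maximal one · Dosing – one concentration per compound · Signal – Fluo4 calcium fluorescence by kinetic imaging, 5 s 1 Hz baseline · Evaluation – per-well B score of integrated baseline-normalized Fluo4 ratio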
TRPC4 agonist – activators of mouse TRPC4 channel | Q9QUQ5 | HEK293 TRPC4beta/mu-opioid, Fluo4 calcium fluorescence; hits give high values | B-score at 10 µM | actives 0.49% (n = 310,000) | AID 2237;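 active = B-score above 5 SD of library B-scores, and initial fluorescence ratio not above library mean plus 5 SD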;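 note: positive B-score marks a calcium rise read as TRPC4 activation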
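Assay system: HEK293 stable line with TRPC4beta plus mu-opioid receptor. Times: dye 45 min RT, read 110 s. Measured by: kinetic Fluo4 calcium fluorescence. Measure: B score of integrated ratio. Controls: assay buffer as low control, maximal DAMGO as high control.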
TRPC6 act – activators of mouse TRPC6 channel; Q61143; HEK293-TRPC6 membrane potential dye fluorescence; hits give high values; B-score at 10 µM; actives 0.13% (n = 310,000); AID 2550;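 active = B-score of the integrated fluorescence ratio above library mean plus 3 SD, and starting fluorescence ratio within library mean plus 5 SD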;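 note: higher score means more depolarization so channel activation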
TRPC4 sel inh 2 – second check of whether TRPC6 inhibitors also affect mouse TRPC4. inhibition, % at 10 µM. HEK293 TRPC4/MOR, membrane potential dye fluorescence; channel activated by saturating DAMGO dose. shares compounds with TRPC6 inhibitor. actives 42% (n = 920);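 active = compounds whose fluorescence signal differed from control wells by over 3 SD, either direction, in both duplicate plates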
TRPC4 spec – mouse TRPC4 off-target activity of TRPC6 inhibitors | activity change, negative = inhibition, % at 10 µM | AID 2777 | HEK293 TRPC4/mu-opioid, membrane potential fluorescence | shares compounds with TRPC6 inhibitor | actives 61% (n = 920);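 active = rise or fall in signal beyond 3 SD of buffer-only wells in both replicate plates, either sign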;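 note: integrated kinetic ratio of fluorescence range over baseline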
HEK293 MPD ctr 2-1 – second counter-screen for TRPC6 inhibitors: parental HEK293 cells | signal change vs control, % at 10 µM | AID 2779 | shares compounds with TRPC6 inhibitor | actives 31% (n = 920) | parental HEK293 membrane potential dye fluorescence; maximal acetylcholine challenge after compound addition;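 active = membrane potential signal moving either way by over 3 SD of the maximum-effect control, in both duplicate plates, meaning non-specific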
HEK293 MPD ctr-1 – parental HEK293 nonspecific activity of TRPC6 inhibitors; actives 60% (n = 920); parental HEK293 membrane potential dye fluorescence; membrane potential signal change, % at 10 µM; shares compounds with TRPC6 inhibitor;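 active = membrane potential signal shifting up or down by more than 3 SD of buffer-only wells, on both duplicate plates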
HEK293 MPD ctr-2 – checks TRPC6 modulator effects in parental HEK293 cells; shares compounds with TRPC6 inhibitor; actives 51% (n = 2,400); membrane potential dye fluorescence; membrane potential signal change, % at 10 µM;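 active = membrane potential signal moves up or down beyond 5 SD from buffer-only wells, on both duplicate plates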
HEK293 MPD ctr 2-2 – second check of TRPC6 modulator effects in parental HEK293 cells; membrane potential dye fluorescence; after compound, maximal acetylcholine stimulation; shares compounds with TRPC6 inhibitor; actives 14% (n = 2,400); inhibition, % at 10 µM; AID 488926;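 active = membrane potential signal drops by more than 5 SD from the mean control signal, in both duplicate plates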
TRPC4 ctr mod – tests whether TRPC6 modulators also affect mouse TRPC4. shares compounds with TRPC6 inhibitor. HEK293 TRPC4/mu-opioid, membrane potential fluorescence. percent change from control (negative = decrease, positive = increase), % at 10 µM. actives 69% (n = 2,400);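 active = membrane potential signal moved up or down beyond 5 SD of buffer control wells, in both duplicate plates, actives on both sides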
TRPC4/MOR inh 2 – second check of whether TRPC6 modulators also affect mouse TRPC4; shares compounds with TRPC6 inhibitor; HEK293 TRPC4/mu-opioid, membrane potential dye fluorescence; stimulated with maximal-effect DAMGO; inhibition, % at 10 µM; actives 55% (n = 2,400);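 active = drop in membrane potential signal beyond 5 SD of the control wells in both duplicate plates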;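 note: TRPC4 counter screen for TRPC6 hits run under conditions tuned for TRPC6 not TRPC4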
TRPC6 inh conf – mouse TRPC6 inhibitor confirmation. actives 43% (n = 3,300). inhibition, % at 10 µM. HEK293-TRPC6, membrane potential dye, ACh-evoked depolarization. shares compounds with TRPC6 inhibitor. AID 488960;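 active = fluorescence ratio falls more than 5 SD below the full-stimulation control mean, in both duplicate runs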;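 note: integrated fluorescence ratio of peak minus minimum over baseline after agonist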
TRPC6 act conf – mouse TRPC6 activator confirmation. actives 11% (n = 2,800). activation, % at 10 µM. HEK293-TRPC6 membrane potential dye fluorescence, FDSS. shares compounds with TRPC6 inhibitor;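 active = ratio signal rise beyond 5 SD above unstimulated control wells' mean, seen in both duplicate runs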
Numbers stand for hits; n = inactive; x = no result given. Sampled rows, rich in hits. Any-hit rate of the full collection: about 2.3%.

SMILES | TRPC4 PAM | TRPC6 inhibitor | TRPC4 block | TRPC4 agonist | TRPC6 act | HEK293 MPD ctr-2 | HEK293 MPD ctr 2-2 | TRPC4 ctr mod | TRPC4/MOR inh 2 | TRPC6 inh conf | TRPC6 act conf | others
CN(C)S(=O)(=O)c1cccc(C(=O)NCCOC(=O)c2cc(F)c(F)cc2Cl)c1 | n | n | n | n | n | x | x | x | x | x | x
Cc1nn(C(=O)N2CCOCC2)c(C)c1C | n | -5.5 | n | n | n | n | n | n | n | n | n
OC1(c2cccs2)CN(c2ccc(Br)cc2)C2=[N+]1CCCS2 (centres undefined) | n | n | n | n | n | x | x | x | x | x | x
CN1CCc2c(sc3c2c(=O)n(-c2ccccc2)c2nncn32)C1 | n | -5.9 | n | n | n | -101% | n | -20% | n | n | n
CCN1CCN(C(=O)c2ccc3c(c2)c(C)c(C)n3Cc2ccccc2)CC1 | n | n | n | n | n | x | x | x | x | x | x
O=C1Nc2cc(C(F)(F)F)ccc2N2CCCCC12 (centres undefined) | n | n | n | n | n | x | x | x | x | x | x
Cc1ccccc1NC(=O)NCCCN1CCN(c2ccccc2)CC1 | n | n | n | n | n | x | x | x | x | x | x
COc1ccc(NC(=O)CS(=O)CC(=O)Nc2ccc(-n3cnnn3)c(C)c2)cc1 (centres undefined) | n | n | n | n | n | x | x | x | x | x | x
COc1ccc(-c2cc(C(=O)NCc3ccco3)c3ccccc3n2)cc1OC | n | n | n | n | n | x | x | x | x | x | x
COc1ccccc1C(=O)N/N=C(\C)c1cccnc1 | n | n | n | n | n | x | x | x | x | x | x
CN(C)CCn1c(C(=O)Nc2ccccc2)cc2ccccc21 | n | -7.83 | n | n | n | x | x | x | x | n | n | TRPC4 sel inh 2=48.5%;TRPC4 spec=-17.1%;HEK293 MPD ctr 2-1=n;HEK293 MPD ctr-1=-235.0%
Nc1nc(SCC(=O)Nc2ccc([N+](=O)[O-])cc2)[nH]c(=O)c1NC(=O)c1ccc(Br)cc1 | n | n | n | n | n | x | x | x | x | x | x
CCCCCCCCOC(=O)C[N+](C)(C)C/C=C(/C)Cl | n | -7.56 | n | n | n | x | x | x | x | 61.5% | n | TRPC4 sel inh 2=n;TRPC4 spec=0.1%;HEK293 MPD ctr 2-1=n;HEK293 MPD ctr-1=2.3%
O=C(Nc1ccccc1Oc1cccnc1)C1CCCN(Cc2ccc(F)cc2)C1 (centres undefined) | n | -6.39 | -6 | n | n | 175.5% | n | 31.0% | 45.5% | n | x
CCCCN1C(=O)/C(=C/C=C2\Oc3ccccc3N2CC)SC1=S | n | n | n | n | 35 | 338% | n | 99% | n | n | n
COc1cccc(N=Nc2c(N)[nH]n3c(=O)cc(-c4ccccc4)nc23)c1 | n | -5.3 | n | n | n | n | n | -20% | 66% | n | n
NS(=O)(=O)c1ccc(CCNC(=O)COC(=O)/C=C/c2ccc(Cl)cc2)cc1 | n | -5.4 | n | n | n | n | n | n | n | n | n
CCn1c(NC(=O)/C=C/c2ccc(F)cc2)nc2ccccc21 | n | n | n | n | n | x | x | x | x | x | x
CCN(CC)CCNC(=O)c1ccc(NC(=O)c2ccc3c(c2)CCC3)cc1 | n | -9.5 | n | n | 12 | 217% | n | 29% | n | 69% | 160%
COc1ccc(-c2coc3cc(OC)cc(O)c3c2=O)cc1 | n | -8.6 | n | n | n | n | n | n | n | n | n
O=[N+]([O-])c1ccc(/C=N/Nc2nc(N3CCCCC3)nc(N3CCCCC3)n2)cc1 | n | -5.95 | n | n | n | n | n | n | n | n | n
CCOC(=O)c1ccc2ncc(C(=O)OCC)c(Nc3ccc(N4CCOCC4)cc3)c2c1 | n | -9.7 | n | n | n | -186% | n | -46% | 42% | n | n
CN(C)CCCN1C(=O)c2cccc3c(Br)ccc(c23)C1=O | n | -9.6 | n | n | n | n | 87% | -32% | 80% | 80% | n
Cc1ccc(-c2cn(-c3ccc(OC(F)F)cc3)c3[n+]2CCCCC3)cc1 | n | n | n | n | n | x | x | x | x | x | x
COCCN(C(=O)COC(=O)CCOc1ccccc1C)c1c(N)n(Cc2ccccc2)c(=O)[nH]c1=O | n | n | n | n | n | x | x | x | x | x | x
SMILES | TRPC4 PAM | TRPC6 inhibitor | TRPC4 block | TRPC4 agonist | TRPC6 act | HEK293 MPD ctr-2 | HEK293 MPD ctr 2-2 | TRPC4 ctr mod | TRPC4/MOR inh 2 | TRPC6 inh conf | TRPC6 act conf | others
CCCn1c(SCC(=O)NC2CCCCC2)nnc1-c1ccco1 | n | n | n | n | n | x | x | x | x | x | x
Cc1ccc(Nc2nc(NCCO)c3ccccc3n2)cc1C | n | -6.5 | n | n | n | n | 77% | -16% | 86% | 79% | n
CC(NCc1ccc([N+](=O)[O-])cc1)C1COc2ccccc2O1 (centres undefined) | n | n | n | n | n | x | x | x | x | x | x
O=C(NCc1ccco1)c1ccc2ccccc2n1 | n | -5.08 | n | n | n | n | n | n | n | 44.5% | x
Cc1ccn2c(NC(=O)C(C)(C)Oc3ccc(Cl)cc3)c(-c3cccs3)nc2c1 | n | -8.79 | n | n | n | -120.0% | n | -26.0% | 87.5% | 58.0% | n
COc1ccc(C2=NCCc3cc(OC)c(OC)cc32)cc1OC | n | -7.4 | n | n | n | -410% | n | -70% | 62% | 63% | n
Cc1ccc(C)c(COC(=O)CCN=C2NS(=O)(=O)c3ccccc32)c1 | n | n | n | n | n | x | x | x | x | x | x
COc1ccc(C2=NCCc3cc(OC)c(OC)cc32)cc1 | n | n | n | n | n | x | x | x | x | x | x
